Measured values from ChEMBL document CHEMBL2390871, “Exploring the anticancer potential of pyrazolo[1,2-a]benzo[1,2,3,4]tetrazin-3-one derivatives: the effect on apoptosis induction, cell cycle and proliferation” (Eur J Med Chem, 2013).
Active and inactive are the calls of the source. The calls are words filed in the database; no cut-off is given here.

What was measured:
UO-31 = test: Cytotoxicity against human UO31 cells assessed as growth at 10 uM after 48 hrs by sulforhodamine B assay; type: functional; settings: UO-31, 48 h, read-out: Activity
In short: (§1)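 NCI-60 one-dose screen at 10 µM. Cells in RPMI 1640 with 5% FBS and 2 mM L-glutamine were plated at 5000–40,000/well and preincubated 24 h. Drug was then applied for 48 h at 37 °C, 5% CO₂. Adherent cells were fixed with cold TCA (10% final) and stained with SRB. Growth % is relative to the no-drug control and the time-zero cell number; negative values indicate lethality.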

SNB-75 = test: Cytotoxicity against human SNB75 cells assessed as growth at 10 uM after 48 hrs by sulforhodamine B assay; type: functional; settings: SNB-75, 48 h, read-out: Activity; in short: as §1
NCI-H522 = test: Cytotoxicity against human NCI-H522 cells assessed as growth at 10 uM after 48 hrs by sulforhodamine B assay; type: functional; settings: NCI-H522, 48 h, read-out: Activity; in short: as §1
HOP-92 = test: Cytotoxicity against human HOP92 cells assessed as growth at 10 uM after 48 hrs by sulforhodamine B assay; type: functional; settings: HOP-92, 48 h, read-out: Activity; in short: as §1
CCRF-CEM = test: Cytotoxicity against human CCRF-CEM cells assessed as growth at 10 uM after 48 hrs by sulforhodamine B assay; type: functional; settings: read-out: Activity; in short: as §1
[1] = Cytotoxicity against human LAN5 cells after overnight incubation by MTT assay; type: functional, cell-based; settings: LA-N-5
In short: (§2)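 MTT (5 mg/ml) was added for 3 h at 37 °C, formazan dissolved in DMSO, and absorbance read at 540 nm. Viability is relative to untreated cells (100%), fitted to a four-parameter Hill equation. IC50 is 50% formazan formation versus drug-free control. Triplicates, at least three independent experiments.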

HeLa [2] = test: Cell cycle arrest in human HeLa cells assessed as accumulation at sub-G0/G1 phase at 50 uM after 72 hrs by propidium iodide staining-based FACS analysis; type: functional
In short: (§3)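 HeLa cells (1 × 10⁶) exposed 72 h to 5, 10, 25 or 50 µM of each compound. Cells were washed, trypsinized, fixed in chilled 70% ethanol on ice for more than 2 h, and stained with propidium iodide for 15 min at 37 °C in the dark. Cell-cycle phase distribution was read by flow cytometry against untreated control cells.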

HeLa [3] = test: Cell cycle arrest in human HeLa cells assessed as accumulation at S phase at 50 uM after 72 hrs by propidium iodide staining-based FACS analysis; type: functional; in short: as §3
HeLa [4] = test: Induction of mitochondrial membrane depolarization in human HeLa cells at 3 to 4 uM after overnight incubation by FACS analysis; type: functional, cell-based
In short: (§4)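 HeLa cells (175,000/well) were incubated overnight with serial drug concentrations. They were washed with PBS, incubated 30 min at 37 °C in Krebs Ringer buffered saline, detached, and collected in buffer with 1% FCS. At least 2 × 10⁴ cells were analysed by flow cytometry, with the TMRM signal read on FL2. Depolarization was gated on cells treated overnight with staurosporine as positive control, and the untreated-cell signal was subtracted. Triplicates, replicated twice.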

T47D = test: Cytotoxicity against human T47D cells assessed as growth at 10 uM after 48 hrs by sulforhodamine B assay; type: functional; settings: read-out: Activity; in short: as §1
SW-620 = test: Cytotoxicity against human SW620 cells assessed as growth at 10 uM after 48 hrs by sulforhodamine B assay; type: functional; settings: SW-620, 48 h, read-out: Activity; in short: as §1
NCI-H292 = test: Cytotoxicity against human NCI-H292 cells after overnight incubation by MTT assay; type: functional, cell-based; in short: as §2
[5] = Cytotoxicity against human 16HBE cells after overnight incubation by MTT assay; type: functional, cell-based; settings: 16HBE14o-; in short: as §2
SK-MEL-2 = test: Cytotoxicity against human SK-MEL-2 cells assessed as growth at 10 uM after 48 hrs by sulforhodamine B assay; type: functional; settings: SK-MEL-2, 48 h, read-out: Activity; in short: as §1
MCF7 = test: Cytotoxicity against human MCF7 cells after overnight incubation by MTT assay; type: functional, cell-based; in short: as §2
MOLT-4 = test: Cytotoxicity against human MOLT4 cells assessed as growth at 10 uM after 48 hrs by sulforhodamine B assay; type: functional; settings: MOLT-4, 48 h, read-out: Activity; in short: as §1
PC-3 = test: Cytotoxicity against human PC3 cells assessed as growth at 10 uM after 48 hrs by sulforhodamine B assay; type: functional; settings: PC-3, 48 h, read-out: Activity; in short: as §1
Caco-2 = test: Cytotoxicity against human Caco2 cells after overnight incubation by MTT assay; type: functional, cell-based; in short: as §2
HeLa [6] = test: Cytotoxicity against human HeLa cells after overnight incubation by MTT assay; type: functional, cell-based; in short: as §2
IGROV-1 = test: Cytotoxicity against human IGROV1 cells assessed as growth at 10 uM after 48 hrs by sulforhodamine B assay; type: functional; settings: IGROV-1, 48 h, read-out: Activity; in short: as §1
COLO 205 = test: Cytotoxicity against human COLO205 cells assessed as growth at 10 uM after 48 hrs by sulforhodamine B assay; type: functional; settings: COLO 205, 48 h, read-out: Activity; in short: as §1
HeLa [7] = test: Induction of mitochondrial membrane depolarization in human HeLa cells after overnight incubation by FACS analysis; type: functional, cell-based; in short: as §4
HeLa [8] = test: Induction of mitochondrial membrane depolarization in human HeLa cells at 1 uM after overnight incubation by FACS analysis; type: functional, cell-based; in short: as §4
HeLa [9] = test: Cell cycle arrest in human HeLa cells assessed as accumulation at G1 phase at 5 to 50 uM after 72 hrs by propidium iodide staining-based FACS analysis; type: functional; in short: as §3
HeLa [10] = test: Cell cycle arrest in human HeLa cells assessed as accumulation at sub-G0/G1 phase at 5 to 50 uM after 72 hrs by propidium iodide staining-based FACS analysis; type: functional; in short: as §3
HeLa [11] = test: Induction of mitochondrial membrane depolarization in human HeLa cells at 3 to 8 uM after overnight incubation by FACS analysis; type: functional, cell-based; in short: as §4
HeLa [12] = test: Induction of mitochondrial membrane depolarization in human HeLa cells at < 10 uM after overnight incubation by FACS analysis; type: functional, cell-based; in short: as §4

| SMILES | growth at 10 µM (UO-31) [%] | growth at 10 µM (SNB-75) [%] | growth at 10 µM (NCI-H522) [%] | growth at 10 µM (HOP-92) [%] | growth at 10 µM (CCRF-CEM) [%] | IC50 [1] [µM] | growth at 10 µM (T47D) [%] | growth at 10 µM (SW-620) [%] | IC50 (NCI-H292) [µM] | IC50 [5] [µM] | growth at 10 µM (SK-MEL-2) [%] | IC50 (MCF7) [µM] | growth at 10 µM (MOLT-4) [%] | growth at 10 µM (PC-3) [%] | IC50 (Caco-2) [µM] | IC50 (HeLa [6]) [µM] | growth at 10 µM (COLO 205) [%] | also measured |
| --- | --- | --- | --- | --- | --- | --- | --- | --- | --- | --- | --- | --- | --- | --- | --- | --- | --- | --- |
| Cc1cc2nnn3c(=O)cc(C)n3c2cc1C | 84 | 89 | 97 | 93 | 19 | 95.5 | 97 | 94 | 23.4 | 38.9 | 96 | 46.7 | 82 | 100 | 46.8 | 13.2 | 66 | Activity (HeLa [2]): 18%; Activity (HeLa [3]): 10%; Activity (HeLa [4]): Active; growth at 10 µM (IGROV-1): 91% |
| Cc1cc(=O)n2nnc3cc(Cl)ccc3n12 | – | – | – | – | – | 31.6 | – | – | 23.4 | 17.7 | – | 20.5 | – | – | 24 | 14.8 | – | EC50 (HeLa [7]): 5 µM |
| Cc1cc(=O)n2nnc3cc(C(F)(F)F)ccc3n12 | 84 | 116 | 97 | 94 | 103 | 15.1 | 115 | 118 | > 100 | 30.9 | 99 | > 100 | 91 | 101 | > 100 | > 100 | 108 | Activity (HeLa [8]): Active; Activity (HeLa [9]): -12%; Activity (HeLa [10]): 7.2% |
| Cc1cc(=O)n2nnc3cc(Cl)c(Cl)cc3n12 | 81 | 96 | 54 | 101 | 23 | 25.7 | 76 | 23 | 28.2 | 13.5 | 102 | 13.9 | 59 | 94 | 25.7 | 14.8 | -64 | EC50 (HeLa [7]): 3 µM; Activity (HeLa [2]): 25.4%; Activity (HeLa [3]): 19.4% |
| Cc1cc(=O)n2nnc3ccc(Cl)cc3n12 | – | – | – | – | – | 48.9 | – | – | 25.1 | 27.5 | – | 29.5 | – | – | 34.6 | 15.8 | – | – |
| Cc1ccc2c(c1)nnn1c(=O)cc(C)n21 | – | – | – | – | – | 93.3 | – | – | 25.1 | 36.3 | – | 42.6 | – | – | 50.2 | 15.4 | – | Activity (HeLa [11]): Active |
| Cc1cc(=O)n2nnc3cc(C#N)ccc3n12 | 105 | 96 | 97 | 103 | 100 | 28.2 | 91 | 110 | 43.6 | 46.7 | 99 | 35.9 | 95 | 101 | 37.1 | 27 | 104 | Activity (HeLa [12]): Active |
